Rows were chosen to be rich in hits. Some 2.4% of all compounds tested hit in one or more screens of this group.
E-selectin induc: induces E-selectin expression in human endothelial cells. HUVEC E-selectin immunofluorescence imaging; normalized: neutral wells 0, TNF-alpha wells 100. activation, % at 7.58 µM. 0.37% of 260,000 active;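 active = mean E-selectin-positive cell signal at least 10% of the positive control, reached in at least 60% of replicates, without over 20% cell loss; inconclusive = no rule given, readout overlaps actives, possibly toxicity-flagged; inactive = the rest, including those meeting only one limit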
Target sequence (P16581 whole entry, looked up): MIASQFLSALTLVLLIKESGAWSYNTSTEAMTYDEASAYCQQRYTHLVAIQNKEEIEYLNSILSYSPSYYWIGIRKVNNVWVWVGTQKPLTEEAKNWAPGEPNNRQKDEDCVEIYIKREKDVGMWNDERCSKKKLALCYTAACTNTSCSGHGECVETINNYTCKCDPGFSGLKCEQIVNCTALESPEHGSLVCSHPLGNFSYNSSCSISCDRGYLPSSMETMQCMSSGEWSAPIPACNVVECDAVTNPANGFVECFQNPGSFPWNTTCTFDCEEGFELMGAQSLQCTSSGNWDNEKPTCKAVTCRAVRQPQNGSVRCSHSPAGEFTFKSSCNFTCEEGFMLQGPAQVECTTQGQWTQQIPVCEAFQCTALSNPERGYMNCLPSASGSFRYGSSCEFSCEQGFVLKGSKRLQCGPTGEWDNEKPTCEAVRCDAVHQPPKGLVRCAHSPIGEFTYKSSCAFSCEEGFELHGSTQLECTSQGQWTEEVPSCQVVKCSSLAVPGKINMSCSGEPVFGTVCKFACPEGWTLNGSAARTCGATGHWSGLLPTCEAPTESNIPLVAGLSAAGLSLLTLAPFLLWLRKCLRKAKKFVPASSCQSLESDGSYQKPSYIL
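Test system: HUVEC | Signal: Immunofluorescence imaging | Read-out: Percent E-selectin-positive cells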
LGR2 antag: inhibitors of bursicon-induced Drosophila LGR2 receptor cAMP signaling; AID 720647; 0.35% of 380,000 active; inhibition, % at 9.99 µM; HEK293 LGR2, CRE-luciferase, bursicon-stimulated, 4 h;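 active = drop in luminescence signal, shown as inhibition above about 50% in the replicate tests, limit read from the data, passing the limit was not always enough; inconclusive = probably only some replicates passing the limit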;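 also: agonist challenge used bursicon conditioned medium at about half maximal strength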
EWS-Fli inh: blocks EWS/Fli oncoprotein-driven transcription; AID 651661; inhibition, % at 12.6 µM; 0.67% of 350,000 active; A673 NR0B1-luciferase reporter, viability-normalised;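 active = mean inhibition of at least 50% after viability correction, with every replicate also passing that limit; inconclusive = mean reaches 50% but only one of two replicates passes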;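 also: firefly luciferase signal divided by Alamar Blue viability fluorescence both relative to DMSO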
Ecoli rRNA inh: inhibitors of bacterial rRNA selective over humanized ribosomes; AID 720706; 1.6% of 350,000 active; GFP signal change (wild-type ribosome), % (concentration not given with the values); E. coli WT GFP vs humanized-ribosome RFP mutants, fluorescence, 24 h; hits give low values; DMSO median 0, no signal -100;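 active = significant combined selectivity score with lowered wild-type GFP, culture density cut under 30%, mutant RFP and density less affected; inactive = any of these conditions unmet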
* = called active by the depositor; ? = inconclusive; · = no result shown.

SMILES	E-selectin induc	LGR2 antag	EWS-Fli inh	Ecoli rRNA inh
Cc1ccc(-c2ccc3c(c2)O[C@H](CN(C)Cc2ccccn2)[C@@H](C)CN([C@@H](C)CO)S3(=O)=O)cc1	2	13	58*	-26
COc1ccc(C(=O)N/C(=C\c2cn(S(=O)(=O)N(C)C)c3ccccc23)C(=O)NCCCn2ccnc2)cc1	0	4	-1	-5
CNc1ncnc(Sc2nc(N)nc3nc[nH]c23)c1[N+](=O)[O-]	0	7	64*	-10
CC(=O)O[C@H]1C(=O)[C@@]2(C)[C@H]([C@H](OC(=O)c3ccccc3)[C@]3(O)C[C@H](OC(=O)[C@H](O)C(NC(=O)c4ccccc4)c4ccccc4)C(C)=C1C3(C)C)[C@]1(OC(C)=O)CO[C@@H]1C[C@@H]2O (stereo partly specified)	1	7	66*	2
CC(=O)N(CCC(c1ccco1)C(C)C)Cc1ccc(Cl)cc1 (stereo unspecified)	·	·	10	·
COc1ccccc1NC(=O)c1ccc(C(=O)c2ccccc2)o1	2	-15	-4	-32*
C[C@H](CO)N1C[C@H](C)[C@H](CN(C)S(=O)(=O)c2ccc(F)cc2)Oc2ccc(NC(=O)Nc3ccc(F)cc3)cc2CC1=O	3	5	-15	-4
COc1ccc2cc1Oc1ccc(cc1)C[C@H]1c3cc(c(OC)cc3CCN1C)Oc1c(OC)c(OC)cc3c1[C@H](C2)N(C)CC3	0	·	57*	·
CCOCCCNC(=O)/C(C#N)=C/c1cc(OC)c(O)c([N+](=O)[O-])c1	2	34	1	-12
C[C@H]1CN([C@@H](C)CO)C(=O)c2cc(NS(C)(=O)=O)ccc2O[C@@H]1CN(C)CC1CCCCC1	0	7	-1	0
CCOC(=O)C1CCCN(C(=O)c2ccc3oc(CCc4ccccc4)nc3c2)C1 (stereo unspecified)	·	-15	·	-29*
O=C(CN1CCOCC1)N1CC(=O)N2[C@H](C1)[C@H](c1ccc(-c3cccc(F)c3)cc1)[C@@H]2CO	0	-1	-5	5
Cc1cc(C(C)(C)C)oc1C(=O)N(CC(=O)NC1CCCC1)c1ccc(F)cc1	·	14	11	-6
Cc1ccccc1-c1ccc2c(c1)O[C@@H](CN(C)C(=O)C1CC1)[C@@H](C)CN([C@H](C)CO)S2(=O)=O	1	2	-1	-4
CCOC(=O)C1=NNC(C(=O)c2ccccc2)C1c1ccc(C)cc1 (stereo unspecified)	5	-7	-4	-26*
CC(=O)Nc1cc([N+](=O)[O-])ccc1N1CCOCC1	·	9	-16	11
c1cncc(CSc2nnc3ccc(-c4cccs4)nn23)c1	·	-3	-4	9
Cc1cc(N2C(=O)C(O)=C(C(=O)c3ccco3)C2c2cccc(Cl)c2)no1 (stereo unspecified)	0	14	·	-32*
C[C@@H]1CCCCO[C@H](CN(C)CC2CCCCC2)[C@H](C)CN([C@@H](C)CO)C(=O)c2cc(NC(=O)Nc3cccc4ccccc34)ccc2O1	2	-10	19	-53*
O=C(Nc1ccc(F)cc1)N1CC(=O)N2[C@H](CO)[C@H](c3ccc(C#Cc4ccccc4)cc3)[C@@H]2C1	1	·	·	-8
COc1ccc(S(=O)(=O)Nc2ccc3c(c2)C(=O)N([C@@H](C)CO)C[C@H](C)[C@H](CN(C)S(=O)(=O)c2ccc(Cl)cc2)O3)cc1	59*	11	16	0
O=C(/C=C/c1cccs1)c1ccc(N2CCOCC2)cc1	·	93*	20	5
COc1ccc(N2C(=O)CC(c3cc(OC)c(OC)c(OC)c3)CC2=O)cc1	·	·	25	2
Cc1ccccc1NC(=O)C[C@H]1CC[C@H]2[C@@H](COc3ccc(NC(=O)c4ccc(Cl)cc4)cc3C(=O)N2C)O1	·	·	·	-3
C[C@@H]1CN([C@H](C)CO)C(=O)c2cc(NS(=O)(=O)c3cn(C)cn3)ccc2O[C@@H]1CN(C)C(=O)Nc1ccc2c(c1)OCO2	62*	2	-4	4
SMILES	E-selectin induc	LGR2 antag	EWS-Fli inh	Ecoli rRNA inh
CN1C(=CC=C2C=C(I)C(=O)C(I)=C2)C(C)(C)c2ccccc21	163*	21	14	2
CN1CCN(C2=C(NS(=O)(=O)c3cccs3)C(=O)c3ccccc3C2=O)CC1	0	-17	-5	-2
COc1ccc2c3c([nH]c2c1)[C@H](CO)N(C(=O)C1CCC1)CC31CN(C(=O)c2ccncc2)C1	0	7	-9	-2
C[C@H]1CN([C@@H](C)CO)C(=O)Cc2cc(NC(=O)Cn3cnnn3)ccc2O[C@H]1CN(C)Cc1ccc(C(=O)Nc2ccccc2N)cc1	-4	-8	-2	0
COc1ccccc1N1CCN(S(=O)(=O)c2ccccc2F)CC1	·	11	0	-22*
CC(C)CC#Cc1ccc2c(c1)O[C@@H](CN(C)Cc1ccncc1)[C@H](C)CN([C@@H](C)CO)S2(=O)=O	13	5	34	-16
Cc1ccc(S(=O)(=O)Nc2ccc3c(c2)C(=O)N([C@@H](C)CO)C[C@H](C)[C@@H](CN(C)Cc2ccc(C(=O)Nc4ccccc4N)cc2)O3)cc1	1	-15	3	-2
CN1CCN(C2=C(Cl)C(=O)c3ccccc3C2=O)CC1	0	72*	21	-5
Cc1ccnc(N/C=C/C(=O)c2ccc(Br)cc2)c1	·	-12	22	11
CN(C)c1cccc(C(=O)N/N=C/c2ccccc2F)c1	0	86*	-45	7
Cc1ccc(-n2ncc3c(N4CCCC(C)C4)ncnc32)c(C)c1 (stereo unspecified)	-2	-71	-75	-22
CC1=NN(c2ccccc2)C(=O)C1C=Nc1ccccc1O (stereo unspecified)	·	3	24	-19*
COc1ccc(NC(=O)N(C)C[C@@H]2OCCCC[C@@H](C)Oc3ccc(NS(=O)(=O)c4ccc(C)cc4)cc3C(=O)N([C@H](C)CO)C[C@H]2C)cc1	·	-14	14	4
COc1ccc2c3c([nH]c2c1)[C@@H](CO)N(C(=O)Nc1ccc(F)cc1)CC31CCN(CC2CC2)CC1	0	7	2	-1
C[C@@H]1CN([C@@H](C)CO)C(=O)Cc2cc(NC(=O)Cn3cnnn3)ccc2O[C@@H]1CN(C)S(=O)(=O)c1ccccc1	0	10	·	1
Clc1nccc(N2CCN(c3ccccc3Cl)CC2)n1	·	-3	5	-25*
CC(C)c1ccc2c(c1)C(N1CCNCC1)Cc1ccc(F)cc1S2 (stereo unspecified)	0	104*	22	-49
Cc1nc2c(-c3ccccc3)cnn2c(N)c1-c1ccccc1	0	57*	41	-19
Cc1cccc(CC(=O)c2c[nH]c3ccccc23)c1	75*	-31	-25	-15
Cc1ccc(N2CCN(C3=NC(=O)/C(=C\c4cn[nH]c4-c4ccccc4)S3)CC2)cc1	·	20	·	·
Cc1noc(C)c1S(=O)(=O)N(C)C[C@H]1Oc2ccc(NS(C)(=O)=O)cc2CC(=O)N([C@@H](C)CO)C[C@H]1C	28*	9	2	2
CCCC#Cc1cnc2c(c1)C(=O)N([C@@H](C)CO)C[C@H](C)[C@H](CN(C)C(=O)c1cccnc1)O2	0	-2	-5	1
COCCCN=C1NN=C(c2cc(C)n(-c3ccccc3F)c2C)CS1	0	6	58*	-2
CC1(C(=O)Nc2ccc3c(c2)OCO3)Cc2c(-c3cccc(C(N)=O)c3)ccnc2O1 (stereo unspecified)	2	-32	59*	-1
CCCCNC(=O)c1onc(CSc2cc(C)cc(C)c2)c1C(=O)NCCCC	0	14	22	9
COc1cccc(CNc2nc3cc(-c4cccc(Cl)c4)sc3c(=O)n2C)c1	1	-10	4	14
O=C(c1ccccc1[N+](=O)[O-])n1cnc2ccccc21	·	-26	6	10

Screens from PubChem.
